Measurements from ChEMBL document CHEMBL4699432, “Rational design, synthesis and testing of novel tricyclic topoisomerase inhibitors for the treatment of bacterial infections part 1” (RSC Med Chem, 2020).
≈ marks a conversion by molar mass, not a printed value.

What was measured:
Staphylococcus aureus [1] = test: Antibacterial activity against Staphylococcus aureus ATCC 29213 assessed as reduction in bacterial growth by CLSI method based broth microdilution assay; format: functional
Cytochrome P450 2C19 = Cytochrome P450 2C19 (Homo sapiens, UniProt P33261); test: Inhibition of CYP2C19 (unknown origin)
Staphylococcus aureus [2] = test: Antibacterial activity against methicillin-resistant Staphylococcus aureus NRS74 assessed as reduction in bacterial growth by CLSI method based broth microdilution assay; format: functional
Cytochrome P450 3A4 = Cytochrome P450 3A4 (Homo sapiens, UniProt P08684); test: Inhibition of CYP3A4 (unknown origin)
Cytochrome P450 2C9 = Cytochrome P450 2C9 (Homo sapiens, UniProt P11712); test: Inhibition of CYP2C9 (unknown origin)
Cytochrome P450 2D6 = Cytochrome P450 2D6 (Homo sapiens, UniProt P10635); test: Inhibition of CYP2D6 (unknown origin)
[3] = Thermodynamic solubility of compound at physiological pH; format: physicochemical; settings: read-out: Therm_solubility
Staphylococcus aureus [4] = test: Antibacterial activity against methicillin-resistant Staphylococcus aureus VRS8 assessed as reduction in bacterial growth by CLSI method based broth microdilution assay; format: functional
[5] = Cytotoxicity against human HepG2 cells; format: cell-based
Cytochrome P450 1A2 = target: T1, Cytochrome P450 1A2 (Homo sapiens, UniProt P05177); test: Inhibition of CYP1A2 (unknown origin)
T1 sequence (P05177 whole entry): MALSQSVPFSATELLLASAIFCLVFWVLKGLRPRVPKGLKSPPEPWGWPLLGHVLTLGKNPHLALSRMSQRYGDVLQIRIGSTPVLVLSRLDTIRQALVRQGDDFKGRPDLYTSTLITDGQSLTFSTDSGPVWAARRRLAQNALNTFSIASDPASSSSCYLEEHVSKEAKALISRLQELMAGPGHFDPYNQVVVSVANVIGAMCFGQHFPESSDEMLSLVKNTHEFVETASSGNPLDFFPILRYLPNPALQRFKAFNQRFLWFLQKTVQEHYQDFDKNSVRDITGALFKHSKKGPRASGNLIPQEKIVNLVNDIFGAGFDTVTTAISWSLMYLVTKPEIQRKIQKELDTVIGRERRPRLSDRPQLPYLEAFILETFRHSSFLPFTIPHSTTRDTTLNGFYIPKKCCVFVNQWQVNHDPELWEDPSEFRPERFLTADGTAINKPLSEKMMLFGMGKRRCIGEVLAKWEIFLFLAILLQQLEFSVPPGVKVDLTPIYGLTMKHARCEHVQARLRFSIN

Streptococcus pneumoniae = test: Antibacterial activity against Streptococcus pneumoniae ATCC 49619 assessed as reduction in bacterial growth by CLSI method based broth microdilution assay; format: functional
Outline: (§1)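 MIC by broth microdilution following CLSI guidelines for culturing and susceptibility testing; each determination run in triplicate. Agar dilution was used instead only ahead of frequency-of-resistance work.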

[6] = Lipophilicity, logD of the compound at pH 7.4; format: physicochemical; settings: buffer
[7] = target: Voltage-gated inwardly rectifying potassium channel KCNH2 (Homo sapiens, UniProt Q12809)
Neisseria gonorrhoeae = test: Antibacterial activity against Neisseria gonorrhoeae assessed as reduction in bacterial growth by CLSI method based broth microdilution assay; format: functional; outline: as §1
hERG (KCNH2) = hERG (KCNH2) (Homo sapiens, UniProt Q12809); test: Inhibition of human ERG at 100 uM relative to control
Staphylococcus aureus [8] = test: Antibacterial activity against fluoroquinolone and multidrug-resistant Staphylococcus aureus assessed as reduction in bacterial growth by CLSI method based broth microdilution assay; format: functional
Outline: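 Run to CLSI guidelines by broth microdilution, in triplicate. Growth was read to give the MIC.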

Sequence of Cytochrome P450 3A4 (P08684 whole entry): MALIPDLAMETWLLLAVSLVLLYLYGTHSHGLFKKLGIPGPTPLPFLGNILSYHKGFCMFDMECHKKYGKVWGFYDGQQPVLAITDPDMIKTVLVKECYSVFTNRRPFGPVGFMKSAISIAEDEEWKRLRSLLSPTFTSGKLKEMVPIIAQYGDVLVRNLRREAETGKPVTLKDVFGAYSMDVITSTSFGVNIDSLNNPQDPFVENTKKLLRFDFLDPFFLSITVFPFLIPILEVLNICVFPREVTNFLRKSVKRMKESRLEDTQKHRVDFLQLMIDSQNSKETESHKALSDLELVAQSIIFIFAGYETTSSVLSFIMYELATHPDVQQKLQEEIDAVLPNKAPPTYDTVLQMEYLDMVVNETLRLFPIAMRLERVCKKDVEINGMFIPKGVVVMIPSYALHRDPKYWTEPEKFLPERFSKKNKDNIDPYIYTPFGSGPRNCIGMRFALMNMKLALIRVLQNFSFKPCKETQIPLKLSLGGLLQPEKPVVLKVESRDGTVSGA
Sequence of Cytochrome P450 2C9 (P11712 whole entry): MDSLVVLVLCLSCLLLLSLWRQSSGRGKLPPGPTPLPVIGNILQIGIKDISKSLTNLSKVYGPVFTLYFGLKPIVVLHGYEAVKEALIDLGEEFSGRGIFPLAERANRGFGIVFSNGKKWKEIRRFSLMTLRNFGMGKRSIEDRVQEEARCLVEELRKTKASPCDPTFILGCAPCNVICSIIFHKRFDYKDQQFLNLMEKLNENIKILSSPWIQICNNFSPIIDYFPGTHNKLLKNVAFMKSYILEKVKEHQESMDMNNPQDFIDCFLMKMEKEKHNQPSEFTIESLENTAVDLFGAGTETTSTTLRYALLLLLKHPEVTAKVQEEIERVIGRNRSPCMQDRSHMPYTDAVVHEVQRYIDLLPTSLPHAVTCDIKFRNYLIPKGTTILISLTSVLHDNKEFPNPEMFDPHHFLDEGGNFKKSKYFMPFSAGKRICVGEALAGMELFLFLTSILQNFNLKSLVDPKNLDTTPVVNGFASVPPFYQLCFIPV
Sequence of Cytochrome P450 2C19 (P33261 whole entry): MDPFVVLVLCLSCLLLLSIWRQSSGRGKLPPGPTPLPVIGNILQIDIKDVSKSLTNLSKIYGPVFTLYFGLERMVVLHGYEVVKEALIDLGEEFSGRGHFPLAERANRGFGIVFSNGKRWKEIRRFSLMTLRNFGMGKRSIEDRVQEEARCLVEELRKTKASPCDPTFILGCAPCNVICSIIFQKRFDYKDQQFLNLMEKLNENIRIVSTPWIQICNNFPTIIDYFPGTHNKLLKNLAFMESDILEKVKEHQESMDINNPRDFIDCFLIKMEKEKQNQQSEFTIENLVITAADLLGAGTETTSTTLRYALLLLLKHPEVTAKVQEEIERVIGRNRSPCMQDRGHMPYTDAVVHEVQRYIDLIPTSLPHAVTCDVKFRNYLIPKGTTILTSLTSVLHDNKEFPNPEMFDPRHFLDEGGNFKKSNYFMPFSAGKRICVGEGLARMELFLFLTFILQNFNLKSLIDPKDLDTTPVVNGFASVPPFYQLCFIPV
Sequence of Cytochrome P450 2D6 (P10635 whole entry): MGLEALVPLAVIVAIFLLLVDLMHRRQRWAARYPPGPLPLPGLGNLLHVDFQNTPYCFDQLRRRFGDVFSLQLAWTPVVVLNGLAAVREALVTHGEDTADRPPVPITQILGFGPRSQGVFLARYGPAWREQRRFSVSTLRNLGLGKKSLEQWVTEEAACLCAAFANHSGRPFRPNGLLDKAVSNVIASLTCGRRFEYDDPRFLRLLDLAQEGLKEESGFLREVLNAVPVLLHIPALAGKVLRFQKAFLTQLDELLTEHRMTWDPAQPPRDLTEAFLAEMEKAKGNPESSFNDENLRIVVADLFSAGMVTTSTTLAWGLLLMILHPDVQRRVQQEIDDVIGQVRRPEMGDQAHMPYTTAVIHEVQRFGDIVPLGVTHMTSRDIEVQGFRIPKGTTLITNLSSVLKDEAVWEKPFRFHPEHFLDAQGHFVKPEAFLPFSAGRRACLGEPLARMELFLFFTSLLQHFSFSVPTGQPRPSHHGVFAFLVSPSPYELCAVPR
Sequence of Voltage-gated inwardly rectifying potassium channel KCNH2 (Q12809 whole entry): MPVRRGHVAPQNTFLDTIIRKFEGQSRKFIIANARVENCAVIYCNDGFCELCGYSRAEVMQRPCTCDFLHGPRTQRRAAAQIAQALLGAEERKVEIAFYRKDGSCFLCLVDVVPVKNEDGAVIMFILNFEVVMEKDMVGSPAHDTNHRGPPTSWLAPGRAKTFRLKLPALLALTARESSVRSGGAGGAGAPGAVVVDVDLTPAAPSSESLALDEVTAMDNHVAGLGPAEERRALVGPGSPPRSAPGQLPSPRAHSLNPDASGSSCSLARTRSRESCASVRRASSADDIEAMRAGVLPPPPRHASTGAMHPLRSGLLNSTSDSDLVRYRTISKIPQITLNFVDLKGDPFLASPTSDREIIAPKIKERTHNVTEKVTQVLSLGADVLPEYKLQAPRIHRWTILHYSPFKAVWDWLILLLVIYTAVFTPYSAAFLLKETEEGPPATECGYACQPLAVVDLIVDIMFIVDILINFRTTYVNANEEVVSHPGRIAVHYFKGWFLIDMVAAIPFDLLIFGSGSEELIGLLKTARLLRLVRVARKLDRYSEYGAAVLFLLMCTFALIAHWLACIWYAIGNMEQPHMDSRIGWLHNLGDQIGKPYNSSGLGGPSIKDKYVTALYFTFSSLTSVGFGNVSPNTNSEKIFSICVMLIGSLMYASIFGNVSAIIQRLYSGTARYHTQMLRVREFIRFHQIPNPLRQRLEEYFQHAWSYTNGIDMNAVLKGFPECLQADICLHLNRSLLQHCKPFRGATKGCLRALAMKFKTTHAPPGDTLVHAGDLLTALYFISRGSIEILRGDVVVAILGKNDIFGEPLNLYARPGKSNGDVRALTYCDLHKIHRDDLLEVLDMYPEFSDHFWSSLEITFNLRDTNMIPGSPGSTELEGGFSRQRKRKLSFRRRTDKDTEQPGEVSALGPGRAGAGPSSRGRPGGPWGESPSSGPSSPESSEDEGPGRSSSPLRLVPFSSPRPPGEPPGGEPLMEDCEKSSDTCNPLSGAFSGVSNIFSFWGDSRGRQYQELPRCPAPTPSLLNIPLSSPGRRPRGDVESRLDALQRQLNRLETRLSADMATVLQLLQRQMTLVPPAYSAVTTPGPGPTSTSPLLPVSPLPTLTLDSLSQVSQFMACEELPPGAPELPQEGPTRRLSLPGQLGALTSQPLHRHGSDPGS
Sequence of hERG (KCNH2) (Q12809 whole entry): as above

SMILES | MIC (Staphylococcus aureus [1]) [µg/mL] | solubility thermodynamic [3] | CC50 [5] [µg/mL] | MIC (Streptococcus pneumoniae) [µg/mL] | logD [6] | further results
CCn1c(=O)c2ncoc2c2ccc(-c3cc(F)c(N)cc3F)c(C)c21 | 2 (≈ 5.63 µM) | – | – | – | – | –
CCn1c(=O)c2ncoc2c2cc(F)c(-c3cc(F)c(N)cc3F)c(C)c21 | 1 (≈ 2.68 µM) | – | – | – | – | –
Nc1cc(F)c(-c2ccc3c4ocnc4c(=O)n(C4CC4)c3c2)cc1F | 2 (≈ 5.66 µM) | – | – | – | – | –
Cc1c(-c2ccc3[nH]ncc3c2)ccc2c3oc(CN)nc3c(=O)n(C3CC3)c12 | 0.06 (≈ 0.156 µM) | 10 µg/mL | 32 (≈ 83 µM) | – | – | IC50 (Cytochrome P450 2C19): 0.8 µM; MIC (Staphylococcus aureus [2]): 0.5 µg/mL (≈ 1.3 µM); IC50 (Cytochrome P450 3A4): 1.3 µM; IC50 (Cytochrome P450 2C9): 0.2 µM; IC50 (Cytochrome P450 2D6): 12.7 µM; MIC (Staphylococcus aureus [4]): 2 µg/mL (≈ 5.19 µM); IC50 (Cytochrome P450 1A2): 12.3 µM
Cc1c(-c2cc(F)c(CO)cc2F)ccc2c3ocnc3c(=O)n(C3CC3)c12 | 0.06 (≈ 0.157 µM) | 1.9 µg/mL | > 32 | 0.25 (≈ 0.654 µM) | 3.14 | –
Cc1c(-c2ccc(N)cc2F)ccc2c3ocnc3c(=O)n(C3CC3)c12 | 0.12 (≈ 0.343 µM) | 1.1 µg/mL | 16 (≈ 45.8 µM) | 1 (≈ 2.86 µM) | 3.05 | –
Cc1c(-c2ccc(N)cc2)ccc2c3ocnc3c(=O)n(C3CC3)c12 | 0.5 (≈ 1.51 µM) | – | – | 4 (≈ 12.1 µM) | 2.59 | –
Cc1nc2c(=O)n(C3CC3)c3c(C)c(-c4cc(F)c(N)cc4F)ccc3c2o1 | 0.03 (≈ 0.0787 µM) | – | – | – | – | –
Cc1c(-c2ccc3[nH]ncc3c2)ccc2c3ocnc3c(=O)n(C3CC3)c12 | 0.004 (≈ 0.0112 µM) | 1.1 µg/mL | > 16 | 0.5 (≈ 1.4 µM) | 3.29 | –
Cc1c(-c2ccc(N)c(C#N)c2)ccc2c3ocnc3c(=O)n(C3CC3)c12 | 0.06 (≈ 0.168 µM) | – | > 4 | 0.25 (≈ 0.701 µM) | 2.94 | –
Cc1c(-c2ccc3[nH]cnc3c2)ccc2c3ocnc3c(=O)n(C3CC3)c12 | 0.25 (≈ 0.701 µM) | < 9 µg/mL | > 16 | 0.25 (≈ 0.701 µM) | 3.03 | –
Cc1c(-c2cnc3[nH]ncc3c2)ccc2c3oc(CN)nc3c(=O)n(C3CC3)c12 | 0.25 (≈ 0.647 µM) | 618 µg/mL | > 128 | – | – | MIC (Staphylococcus aureus [2]): 2 µg/mL (≈ 5.18 µM); IC50 [7]: 45.1 µM; MIC (Staphylococcus aureus [4]): 2 µg/mL (≈ 5.18 µM)
Cc1c(-c2ccc(C(C)N)cc2)ccc2c3ocnc3c(=O)n(C3CC3)c12 (configuration not stated) | 0.5 (≈ 1.39 µM) | – | > 32 | 2 (≈ 5.56 µM) | – | –
Cc1c(-c2ccc(N)c(F)c2)ccc2c3ocnc3c(=O)n(C3CC3)c12 | 0.12 (≈ 0.343 µM) | – | > 128 | 2 (≈ 5.72 µM) | – | –
Cc1c(-c2cnc(N)nc2)ccc2c3ocnc3c(=O)n(C3CC3)c12 | 1 (≈ 3 µM) | 15 µg/mL | > 32 | 4 (≈ 12 µM) | 1.32 | –
Nc1cc(F)c(-c2nc3c(cc2F)c2ocnc2c(=O)n3C2CC2)cc1F | 128 (≈ 344 µM) | – | – | – | – | –
Cc1c(-c2cc(F)c(N)cc2F)ccc2c3ocnc3c(=O)n(C3CC3)c12 | 0.03 (≈ 0.0817 µM) | 3 µM | > 128 | 1 (≈ 2.72 µM) | 2.96 | IC50 (Cytochrome P450 2C19): > 30 µM; MIC (Neisseria gonorrhoeae): 0.06 µg/mL (≈ 0.163 µM); inhibition at 100 µM (hERG (KCNH2)): 3%; MIC (Staphylococcus aureus [2]): 0.06 µg/mL (≈ 0.163 µM); IC50 (Cytochrome P450 3A4): > 30 µM; IC50 (Cytochrome P450 2C9): > 30 µM; IC50 (Cytochrome P450 2D6): > 30 µM; MIC90 (Staphylococcus aureus [8]): 0.25 µg/mL (≈ 0.681 µM); MIC (Staphylococcus aureus [4]): 0.5 µg/mL (≈ 1.36 µM); IC50 (Cytochrome P450 1A2): > 30 µM
Cc1c(-c2cnc(N)cn2)ccc2c3ocnc3c(=O)n(C3CC3)c12 | 64 (≈ 192 µM) | 6.8 µg/mL | – | > 128 | 1.46 | –
Cc1c(-c2cc(F)c(N)cc2F)ccc2c3oc(CN)nc3c(=O)n(C3CC3)c12 | 0.06 (≈ 0.151 µM) | 36 µg/mL | > 64 | – | – | IC50 (Cytochrome P450 2C19): 0.5 µM; MIC (Staphylococcus aureus [2]): 0.06 µg/mL (≈ 0.151 µM); IC50 (Cytochrome P450 3A4): 12.9 µM; IC50 (Cytochrome P450 2C9): 0.3 µM; IC50 (Cytochrome P450 2D6): 11.3 µM; MIC (Staphylococcus aureus [4]): 4 µg/mL (≈ 10.1 µM); IC50 (Cytochrome P450 1A2): 7.5 µM
C[C@H]1COc2c(-c3cc(F)c(N)cc3F)ccc3c4ocnc4c(=O)n1c23 | 0.5 (≈ 1.35 µM) | – | – | – | – | –
Nc1cc(F)c(-c2ccc3c4ocnc4c(=O)n(C4CC4)c3c2Cl)cc1F | 0.25 (≈ 0.645 µM) | – | – | – | – | –
Cc1c(-c2ccc(N)nn2)ccc2c3ocnc3c(=O)n(C3CC3)c12 | > 64 | – | – | > 64 | – | –
Cc1c(-c2ccc3[nH]c(N)nc3c2)ccc2c3ocnc3c(=O)n(C3CC3)c12 | 0.25 (≈ 0.673 µM) | 16 µg/mL | > 32 | 0.25 (≈ 0.673 µM) | 2.52 | –
Cc1c(-c2ccc3c(c2)CNC3)ccc2c3ocnc3c(=O)n(C3CC3)c12 | 0.12 (≈ 0.336 µM) | 209 µg/mL | > 64 | 0.5 (≈ 1.4 µM) | 0.75 | –
Cc1c(-c2cc(F)c(C(=O)O)cc2F)ccc2c3ocnc3c(=O)n(C3CC3)c12 | 64 (≈ 161 µM) | – | – | > 128 | – | –
Cc1c(-c2ccc3nonc3c2)ccc2c3ocnc3c(=O)n(C3CC3)c12 | 0.25 (≈ 0.698 µM) | < 9 µg/mL | > 32 | 4 (≈ 11.2 µM) | 3.03 | –
Cc1c(-c2ccccc2)ccc2c3ocnc3c(=O)n(C3CC3)c12 | 1 (≈ 3.16 µM) | – | – | 4 (≈ 12.6 µM) | – | –
Nc1cc(F)c(-c2cc3c(cc2F)c2ocnc2c(=O)n3C2CC2)cc1F | 0.25 (≈ 0.673 µM) | – | – | – | – | –
